Unmarked numbers belong to inactive results.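 How the source made its calls: active means growth inhibition above 25% in both replicates, a cutoff set 3 SD above the mean; inconclusive means above 25% in only one replicate; inactive means the rest.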

This test in a line: S. cerevisiae growth inhibition in permissive medium (OD615), pilot counter-assay for S. cerevisiae lifespan shortening project, permissive growth control (AID 705). The conditions noted are these: OD615, 24 h, at 10 µM, active compounds read high. A digest of the protocol: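 assay system = Saccharomyces cerevisiae strain carrying genetically modified DeaD replicative-lifespan system | medium = SC raffinose/galactose permissive medium | dosing = 10 µM single dose, 0.25% DMSO | schedule = 24 h compound exposure at 30 °C after 4 h pre-growth | measured by = OD at 615 nm | read-out basis = growth inhibition from lowered OD615 after 24 h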
On to `Cc1c(/C=N/n2cnnc2)c2ccccc2n1C`, for which the growth inhibition was -2.21%.
In the case of `Cn1c(C(=O)N2CCC(C(=O)N3CCOCC3)CC2)cc2sccc21` it was -9.67%; in that of `CCN1CCN(CC(=O)Nc2cccc(C)c2C)C(=O)C1=O`, -3.54%.
For the molecule `CCOC(=O)N1CCN(CC(=O)Nc2cc3c(cc2C(C)=O)OCO3)CC1`, the growth inhibition is 2.37%.
In the case of `Cc1c(C#N)c2ncn(Cc3ccccc3)c(=O)c2n1-c1ccccc1`, the growth inhibition is -19.7%.
With `C=C(C)Cn1c(C2CC(=O)N(Cc3ccccc3)C2)nc2ccccc21` (centres undefined), the growth inhibition is -0.245%.
In the case of `COc1ccc(OC)c(NC(=O)COC(=O)c2ccc(S(=O)(=O)N3CCOCC3)cc2)c1` it was -3.99%; in that of `OC(COc1cccc2ccccc12)CN1CCN(c2ccccn2)CC1` (centres undefined), -5.36%; in that of `Cc1nnc(SCC(=O)NC(C)c2ccccc2)[nH]c1=O` (centres undefined), -10.9%.
Then `CCOC(=O)c1sc(N)nc1-c1ccccc1`, with -5.04%; and `CCP(=O)(c1ccccc1)C(C)(C)O` (centres undefined), with 6.37%; and `Cc1nn(C)c(C)c1NS(=O)(=O)c1ccccc1`, with -9.1%.
Then `CC(C)c1nnc(NC(=O)c2ccc(S(=O)(=O)N3CCOCC3)cc2)s1`, with -15%.
As to `CCCSC1=N/C(=C\c2ccsc2)C(=O)S1`, the growth inhibition is -10.5%.
Then `c1ccc2c(c1)CCCN2c1nc2ccccc2n2cnnc12`, with -6.12%; and `Cn1c(C(=O)NCCN2CCc3ccccc3C2)cc2c(=O)n(C)c3ccccc3c21`, with -2.54%.
Then `O=C(NCc1cccnc1)c1ccc(CS(=O)(=O)c2ccc(Br)cc2)o1`, with -8.28%; and `COc1ccccc1N1CCN(C(=O)CCCC2=NS(=O)(=O)c3ccccc3N2)CC1`, with 0.08%; and `COc1ccc(-c2nc(C#N)c(NCCN(C)C)o2)cc1`, with -5.38%.
Turning to `O=C(Nc1cccc(OC(F)(F)F)c1)c1ccc(Br)o1`, the growth inhibition was -1.13%.
In the case of `Cc1sc2nc(SCC(=O)OC(C)C)n(C)c(=O)c2c1C` it was -2.81%; in that of `CNC(=O)CN1C(=O)CSc2nc(C)cc(C)c21`, -8.87%.
For `CCSc1nnc(Cn2c(=O)sc3ccccc32)n1-c1ccc(OC)cc1`, the growth inhibition is -4.46%.
With `CCOc1ccccc1NC(=O)CSc1nc2c(c(=O)n1C)SC(C)C2` (centres undefined), the growth inhibition was -8.29%.
Then `CCC(C)NC(=O)CCS(=O)(=O)c1ccc2c(c1)n(C)c(=O)c(=O)n2C` (centres undefined), with -2.86%.
Regarding `COc1ccc(-n2ncc3c(N(C)C4CCCCC4)ncnc32)cc1`, the growth inhibition was -13.1%.
As for `CCOC(=O)CCc1c(C)n(CC)c2ncnn2c1=O`, the growth inhibition is -3.41%.
Then `Cc1ccc(S(=O)(=O)N2CCN(Cc3ccccc3C(F)(F)F)CC2)cc1`, with -12.5%; and `Cc1nc(N2CCN(C(=O)c3ccco3)CC2)c2c3c(sc2n1)CCC3`, with -10.5%.
In the case of `CCOC(=O)c1nnn(-c2nonc2N)c1CN(C)Cc1ccccc1` it was -7.27%; in that of `O=C(CN1CCOc2ccccc21)NCc1ccc(F)cc1`, -29.5%.
`NC(=O)CCc1c[nH]c2ccccc12`: the growth inhibition was -1.2%.
As to `CC1CC(C)(C)Nc2ccc(OC(=O)c3ccco3)cc21` (centres undefined), the growth inhibition was 7.66%.
Consider `Cc1cc(NC(=O)CN2CCCCC2C)nc2c1c(=O)oc1ccccc12` (centres undefined), for which the growth inhibition is 4.45%.
In the case of `Cc1cc(NC(=O)C2CC(c3ccc(F)cc3)=NO2)n(-c2ccccc2)n1` (centres undefined) it was -12.7%; in that of `O=C(Nc1ncc(Br)s1)C(Cc1ccccc1)n1cccc1` (centres undefined), -17.7%.
Then `COC(=O)C1CCN(C(=O)c2ccc(Cl)c(S(=O)(=O)NCc3cccnc3)c2)CC1`, with -4.88%; and `CCOC(=O)c1ccc(NC2c3ccccc3C(=O)N2c2cccnc2)cc1` (centres undefined), with 0.43%; and `C=CCOC(=O)C1=C(C)NC(=O)NC1c1ccc(OC(=O)c2ccco2)c(OC)c1` (centres undefined), with -6.37%.

Values taken from PubChem BioAssay.
